# Bioassay records (PubChem BioAssay)
# C-LANA FP: inhibitors of KSHV C-LANA binding to DNA, primary screen, biochemical, fluorescence polarization, FAM-LBS DNA, MBP-C-LANA, single point; actives 0.078% (n = 340,000); Kaposi's sarcoma herpesvirus LANA C-terminal domain (residues 932-1162) DNA binding; inhibition, % at 9 µM;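 active = highest replicate inhibition at or above 60% at 9 µM, even if other replicates fall short; inactive = all replicates below 60% inhibition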
# CAL PDZ FP-1: CAL PDZ peptide-binding inhibitors, primary screen, biochemical, fluorescence polarization, Cer-tagged CAL PDZ, HTS | inhibition, % at 20 µM | purified CAL PDZ, TMR-peptide fluorescence polarization, 1 h | actives 0.02% (n = 330,000) | Golgi-associated PDZ and coiled-coil motif-containing protein (Homo sapiens), Q9HD26;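 active = highest replicate inhibition of at least 40%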
#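 Material: tagged CAL PDZ protein CerCALP, purified; buffer or medium: sodium phosphate/NaCl buffer pH 7.4 with TCEP, IgG, Thesit; also added: fluorescent TMR peptide probe; schedule: 1 h incubation at room temperature before polarization reading; technique: fluorescence polarization from S- and P-plane intensities, G-factor corrected; control set: unlabelled peptide and DMSO controls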
# A3A deaminase: APOBEC3A ssDNA deaminase inhibitors, primary screen, selectivity assay for APOBEC3G inhibitor project, biochemical, FAM/TAMRA oligo cleavage fluorescence | DNA dC->dU-editing enzyme APOBEC-3A (Homo sapiens), P31941 | recombinant A3A, FAM/TAMRA ssDNA deamination fluorescence | actives 0.41% (n = 330,000) | inhibition, % at 20 µM;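 active = at least 40% inhibition at 20 µM here, with at most 30% in a related deaminase screen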
# Target sequence (P31941 whole entry, looked up): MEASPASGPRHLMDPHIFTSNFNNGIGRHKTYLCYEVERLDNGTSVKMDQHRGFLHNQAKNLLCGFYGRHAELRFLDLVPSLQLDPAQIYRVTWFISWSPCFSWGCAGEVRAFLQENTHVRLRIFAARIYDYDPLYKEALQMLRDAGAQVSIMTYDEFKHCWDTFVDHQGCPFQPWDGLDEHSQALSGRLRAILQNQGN
# Keap1 Nrf2 FP: Keap1-Nrf2 protein-protein interaction inhibitors, primary screen, biochemical, fluorescence polarization, single point | Keap1 Kelch-Nrf2 peptide fluorescence polarization, 1536-well | inhibition, % at 9.4 µM | actives 0.15% (n = 340,000) | Kelch-like ECH-associated protein 1 (Homo sapiens), Q14145; in the data active = inhibition above about 12%;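 note: human Keap1 Kelch domain with fluorescein labeled Nrf2 9mer peptide probe; higher means more block of Keap1 binding to Nrf2 peptide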
# APOBEC3G inh: APOBEC3G DNA deaminase inhibitors, primary screen, biochemical, fluorescence, single-stranded DNA substrate, uHTS. AID 493012, 2011. actives 0.28% (n = 330,000). DNA dC->dU-editing enzyme APOBEC-3G (Homo sapiens), Q9HC16. inhibition, % at 20 µM. recombinant A3G, ssDNA deamination FAM/TAMRA fluorescence;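 active = inhibition of at least 40% at 20 µM, with no more than 30% in the related APOBEC3A deaminase screen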
# Target sequence (Q9HC16 whole entry, looked up): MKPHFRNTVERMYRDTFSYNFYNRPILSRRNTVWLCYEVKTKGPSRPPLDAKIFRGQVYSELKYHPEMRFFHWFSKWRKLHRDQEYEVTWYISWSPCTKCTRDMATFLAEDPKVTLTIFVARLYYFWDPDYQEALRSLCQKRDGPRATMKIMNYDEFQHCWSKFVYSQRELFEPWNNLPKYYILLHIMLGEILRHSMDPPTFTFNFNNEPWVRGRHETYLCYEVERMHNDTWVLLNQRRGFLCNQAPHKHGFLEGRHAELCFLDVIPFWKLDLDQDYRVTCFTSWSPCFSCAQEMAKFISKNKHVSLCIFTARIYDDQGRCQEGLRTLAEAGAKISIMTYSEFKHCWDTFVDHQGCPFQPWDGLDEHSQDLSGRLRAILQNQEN
# CAL PDZ FP-2: untagged CAL PDZ binding inhibitors, primary screen, biochemical, fluorescence polarization, HTS | AID 602252, 2012 | purified CAL PDZ, TMR-peptide fluorescence polarization, 1 h | actives 0.92% (n = 300,000) | inhibition, % at 24.9 µM;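 active = mean inhibition of at least 30% with at least half of replicates also reaching 30%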
# Keap1 TSA: Keap1 Kelch domain binders by thermal stabilisation, dose response, biophysical, thermal shift, RT-PCR instrument, cherry-pick; max delta Tm, degrees C; actives 8% (n = 400); shares compounds with Keap1 Nrf2 FP; delta Tm; stronger effect = higher value; in the data active = max delta Tm above about 0.48 degrees C
# Sypro dye melt: Sypro Orange dye melt without protein, dose response, artefact control for Keap1-Nrf2 interaction inhibitor project, biochemical, thermal shift counterscreen, cherry-pick; Sypro Orange dye-only thermal melt, no protein, delta Tm; top dose 26 µM; AID 651858, 2012; delta Tm, degrees C (concentration not given with the values); shares compounds with Keap1 Nrf2 FP; 140 tested, under 10 active;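 active = at highest dose tested, delta Tm positive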
# Numbers stand for hits; - = inactive; . = not tested or not shown. The list is not random: actives were taken first. Their share in the collection is about 1.7%.
SMILES,C-LANA FP,CAL PDZ FP-1,A3A deaminase,Keap1 Nrf2 FP,APOBEC3G inh,CAL PDZ FP-2,Keap1 TSA,others
CC(C)Cn1c(Cc2ccccc2)n[nH]c1=S,-,-,-,-,-,.,.,
O=[N+]([O-])c1ccc(N/N=C/c2cccnc2)cc1,-,-,-,-,-,-,.,
O=C1ON=C(c2cccc([N+](=O)[O-])c2)/C1=C/c1ccc(O)cc1,-,-,-,-,-,-,.,
Oc1cc(NCCN2CCOCC2)cc2cccnc12,-,-,-,18,-,-,-,
COC(=O)c1cc(N2CCN(C)CC2)nc2ccccc12,-,-,-,31,-,-,-,
Cc1nc(NS(=O)(=O)c2ccccc2)sc1NC(=O)OCCN(C)C,-,-,-,27,-,-,-,
C=CCn1c(O)c(CN2CCOCC2)c(C)c(C#N)c1=O,-,-,-,14,-,-,-,
COc1[nH]c(/N=C/c2ccccc2)c(C#N)c1C#N,102,-,-,78,-,-,-,
CC(C)Cn1c(-c2ccncc2)n[nH]c1=S,-,-,-,-,-,-,.,
COc1ccc(N2CC(NC(=O)NCCC(C)C)CC2=O)cc1 (centres undefined),-,-,-,-,-,-,.,
O=C1/C(=C/C=C/c2ccco2)SC(=S)N1NS(=O)(=O)c1ccccc1,110,-,-,28,-,-,1.3,
O=C(O)c1ccccc1C1=Nc2ccc(O)cc2Oc2cc(O)ccc21,110.9,.,-,69.9,-,-,-,Sypro dye melt=-
CCN(C(=O)c1ccco1)c1nnc(-c2ccc(OC)cc2)s1,-,-,-,-,-,-,.,
O=C(O)C(Cc1ccccc1)N1C(=O)c2ccccc2C1=O (centres undefined),-,-,-,-,-,-,.,
COc1cc2c3nnc(-c4ccc(F)cc4)c-3cn(Cc3ccc(C)cc3)c2cc1OC,-,-,-,13,-,.,-,
CCOC(=O)c1ccccc1NC(=O)COC(=O)CSc1ccccc1,-,-,-,-,-,.,.,
Cc1nnsc1C(=O)N1CCN(c2ccc(F)cc2)CC1,-,-,-,14,-,37,-,
CC1(C)C(=O)Nc2ccccc2N1C(=O)COC(=O)C12CC3CC(CC(O)(C3)C1)C2,-,-,-,-,-,-,.,
COc1ccc(CCC(=O)Nc2ccc(Cl)c(S(=O)(=O)N3CCCC3)c2)cc1,-,-,-,-,-,-,.,
CN(CC(=O)Nc1cc(C(F)(F)F)ccc1-n1cncn1)Cc1ccccc1N1CCOCC1,-,-,.,41,.,.,-,Sypro dye melt=-
NS(=O)(=O)c1ccc(CNC(=O)Cn2nc(C(F)F)cc2C(F)F)cc1,-,-,-,-,-,-,.,
C/C=C(/C)C(=O)Nc1cccc(C2=NOC3(C2)C[C@@H](C(N)=O)N(C(=O)CC(c2ccccc2)c2ccccc2)C3)c1 (some centres undefined),-,-,-,-,-,-,.,
COc1ccc(C(=O)NCC(=O)N/N=C(\C)c2ccco2)cc1OC,-,-,-,-,-,-,.,
CCn1c(=O)c(C(=O)CN(C)CC(=O)Nc2ccccc2Br)c(N)n(Cc2ccccc2)c1=O,-,-,-,-,-,-,.,
CCOc1cc(C2C(C#N)=C(N)OC(C)=C2C(C)=O)cc(Br)c1O (centres undefined),-,-,-,26,-,-,-,
SMILES,C-LANA FP,CAL PDZ FP-1,A3A deaminase,Keap1 Nrf2 FP,APOBEC3G inh,CAL PDZ FP-2,Keap1 TSA,others
COc1ccc(Cl)cc1NC(=O)CN(C)C(=O)c1cccc(S(=O)(=O)N2CCN(C)CC2)c1,-,-,-,-,-,-,.,
COCCCNc1nc(N)c([N+](=O)[O-])c(Nc2cc(OC)ccc2OC)n1,-,-,-,38,-,.,-,
CC1(C)CC(=O)C2=C(C1)OC(N)=C(C#N)[C@@H]2c1ccccc1[N+](=O)[O-],-,-,-,39,-,.,-,Sypro dye melt=-
Cn1nc(-c2ccccc2)c2nc3ccccc3nc21,-,-,-,54,-,-,-,Sypro dye melt=-
O=C1c2ccccc2-c2onc3ccc(Oc4ccccc4)c1c23,-,-,-,56,-,-,-,Sypro dye melt=-
CCCN1CNC(=S)N(c2cc(C)ccc2C)C1,-,-,-,13,-,-,-,
CC(C(=O)O)N1C(=O)/C(=C/C=C/c2ccco2)SC1=S (centres undefined),104,-,-,13,-,-,0.77,Sypro dye melt=-
Cc1ccc(-c2nc3sc(C#N)c(N)n3c(=O)c2C#N)cc1,-,-,-,14,-,-,-,
O=C(NNc1ncnc2sccc12)c1ccc(Cl)cc1,-,-,-,27,-,.,-,
NS(=O)(=O)c1ccc2nc(NC(=O)c3ccc4ncsc4c3)sc2c1,-,-,-,-,-,-,.,
COc1ccc(CN2C(=NC(=O)C3CCCO3)SC3CS(=O)(=O)CC32)cc1 (centres undefined),-,-,-,-,-,-,.,
Clc1ccccc1C1=CC(c2ccco2)n2ncnc2N1 (centres undefined),-,-,-,-,-,-,.,
S=c1[nH]nc(-c2ccccc2)n1/N=C/c1ccc(Cl)cc1,-,-,.,-,.,-,.,
O=C(c1ccc(Cl)c(S(=O)(=O)N2CCOCC2)c1)N1CCCC1,-,-,-,-,-,-,.,
CC[C@@]12C(=O)N(c3cccc(F)c3)C(=O)N1[C@H](c1ccc(Cl)cc1)[C@@H]1C(=O)N(C3CCCCC3)C(=O)[C@@H]12,-,-,-,-,-,-,.,
COc1ccccc1NC(=O)C(C)OC(=O)C1COc2ccccc2O1 (centres undefined),-,-,-,22,-,.,-,
CCOC(=O)[C@H]1[C@H]2COc3ccc(Cl)cc3[C@@H]2N2C(=O)CN(CC3CCCO3)C(=O)[C@@]12C (some centres undefined),-,-,-,-,-,-,.,
COc1ccc(C2=CC(c3ccco3)n3ncnc3N2)cc1 (centres undefined),-,-,-,20,-,-,-,Sypro dye melt=-
N#Cc1c(SCC(=O)Nc2nncs2)sc2c(O)cc(=O)[nH]c12,-,-,-,21,-,-,-,Sypro dye melt=-
